Data reported in ChEMBL document CHEMBL4371075, “α-Amino Diphenyl Phosphonates as Novel Inhibitors of Escherichia coli ClpP Protease” (J Med Chem, 2019).
Calls of active or inactive are those of the source. The rule behind the calls is not given here.

Key:
HepG2 = assay: Cytotoxicity against human HepG2 cells after 48 hrs by CellTiter-Glo assay; assay type: cell-based; conditions: HepG2, 48 h
Procedure, shortened: (§1)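 Human cells seeded (2000 cells/well; A549 500 cells/well), 24 h at 37 °C, 5% CO2, then compounds added (final DMSO 1%), 1:3 dilution series from 100 µM, 48 h exposure. ATP read by CellTiter-Glo luminescence relative to DMSO-treated cells; DMSO (1%) negative and valinomycin (10 µM) positive controls; plates accepted at Z' > 0.5.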

A549 = assay: Cytotoxicity against human A549 cells after 48 hrs by CellTiter-Glo assay; assay type: cell-based; conditions: A549, 48 h; procedure, shortened: as §1
[1] = target: ATP-dependent Clp protease proteolytic subunit (Escherichia coli (strain K12)) (UniProt P0A6G7); assay: Inhibition of Escherichia coli C-terminal His6-tagged ClpP expressed Escherichia coli SG1146a at 200 uM using Suc-LY-AMC as substrate preincubated for 10 mins followed by substrate addition and measured over 1 hr by fluorescence assay relative to control
Sequence of ATP-dependent Clp protease proteolytic subunit (Escherichia coli (strain K12)) (P0A6G7 whole entry): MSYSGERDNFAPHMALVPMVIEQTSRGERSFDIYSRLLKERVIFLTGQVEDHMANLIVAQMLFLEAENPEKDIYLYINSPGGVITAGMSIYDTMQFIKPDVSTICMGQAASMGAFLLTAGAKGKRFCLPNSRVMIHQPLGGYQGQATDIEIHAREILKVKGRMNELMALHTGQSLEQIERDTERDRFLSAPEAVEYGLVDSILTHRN
Procedure, shortened: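 E. coli ClpP (625 nM) in 100 mM NaCl, 100 mM Hepes pH 7.5, 0.05% Brij 35, preincubated with compound (200 µM final, triplicates) 10 min at 30 °C. Suc-LY-AMC added (75 µM), fluorescence (ex 350/em 435 nm) followed over 1 h at 30 °C. Inhibition relative to 2% DMSO vehicle; Z-LY-CMK (200 µM) positive control; plates valid at Z' > 0.6.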

HeLa = assay: Cytotoxicity against human HeLa cells after 48 hrs by CellTiter-Glo assay; assay type: cell-based; procedure, shortened: as §1
alpha-chymotrypsin = alpha-chymotrypsin (Bos taurus, UniProt P00766); assay: Inhibition of bovine alpha-chymotrypsin assessed as residual activity at 200 uM relative to control; conditions: cattle, read-out: Activity
Procedure, shortened: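 Bovine α-chymotrypsin (40 nM) with compound at 200 µM and Suc-LY-AMC (100 µM) in 150 mM NaCl, 10 mM CaCl2, 50 mM Tris-HCl, 0.05% Brij 35. AMC fluorescence read-out; residual activity relative to control without compound.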

[2] = target: ATP-dependent Clp protease proteolytic subunit (Escherichia coli (strain K12), UniProt P0A6G7); assay: Inhibition of Escherichia coli C-terminal His6-tagged ClpP expressed Escherichia coli SG1146a using Suc-LY-AMC as substrate preincubated for 10 mins followed by substrate addition and measured over 1 hr by fluorescence assay
Sequence of ATP-dependent Clp protease proteolytic subunit (P0A6G7 whole entry): as above
Procedure, shortened: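 ClpP at 625 nM with compound serial dilutions (1:3 or 1:2) in 100 mM NaCl, 100 mM Hepes pH 7.5, 0.05% Brij 35, preincubated 10 min at 30 °C. Suc-LY-AMC added (75 µM), fluorescence (ex 350/em 435 nm) tracked 1 h at 30 °C against DMSO vehicle (2% v/v).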

[3] = system: Escherichia coli ClpP (C-terminal His6-tagged); assay: Selectivity index, ratio of EC50 for human A549 cells to IC50 for Escherichia coli C-terminal His6-tagged ClpP expressed Escherichia coli SG1146a; assay type: toxicity; conditions: read-out: Selectivity Index
[4] = target: ATP-dependent Clp protease proteolytic subunit (Escherichia coli (strain K12)) (UniProt P0A6G7); assay: Reversible binding affinity to Escherichia coli C-terminal His6-tagged ClpP expressed Escherichia coli SG1146a up to 320 uM measured after cessation of compound treatment by SPR analysis
Procedure, shortened: (§2)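 His-tagged E. coli ClpP amine-coupled to chip (80 µg/mL in 10 mM sodium acetate pH 4). Running buffer 150 mM NaCl, 10 mM Hepes, 3 mM EDTA, 0.05% Tween-20, 3.2% DMSO; 20 µL/min, 6 min injection, up to 300 s dissociation; 2.5–320 µM range. Reference-channel subtracted, DMSO/bulk-shift corrected; return to baseline after injection end judged.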

Escherichia coli [5] = assay: Growth inhibition of tolC-deficient Escherichia coli JW5503 at 100 uM measured after 24 hrs relative to control; assay type: functional; conditions: JW5503, 24 h, read-out: GI
Procedure, shortened: (§3)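 Single colony in saline, adjusted in MHB; final inoculum 5x10^5 CFU/mL, compound 100 µM in triplicate, 2% DMSO and ciprofloxacin controls. 37 °C, 500 rpm shaking; OD600 at time 0 and later time points to quantify growth.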

Staphylococcus aureus = assay: Growth inhibition of Staphylococcus aureus ATCC 29213 at 100 uM measured after 24 hrs relative to control; assay type: functional; conditions: ATCC 29213, 24 h, read-out: GI; procedure, shortened: as §3
Escherichia coli [6] = assay: Growth inhibition of ClpP-deficient Escherichia coli JW0427-1 at 100 uM measured at 1 hr time interval for 15 to 24 hrs; assay type: functional, organism-based
Procedure, shortened: (§4)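 E. coli BW25-113 and isogenic ΔclpP JW0427-1, grown overnight in MHB, diluted 1:100 in M9 + 10 mM glucose to OD600 ~0.3; assayed at OD600 0.1 with compound 100 µM, with or without DPTA NONOate (2 mM) for NO stress. 37 °C, 500 rpm; OD600 hourly for 15 or 24 h; mean of three independent experiments ± standard deviation.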

Escherichia coli [7] = assay: Growth inhibition of wild-type Escherichia coli BW25113 at 100 uM under nitric oxide stress condition measured at 1 hr time interval for 15 to 24 hrs in presence of DPTA NONOate; assay type: functional, organism-based; procedure, shortened: as §4
Escherichia coli [8] = assay: Growth inhibition of ClpP-deficient Escherichia coli JW0427-1 at 100 uM under nitric oxide stress condition measured at 1 hr time interval for 15 to 24 hrs in presence of DPTA NONOate; assay type: functional, organism-based; procedure, shortened: as §4
Escherichia coli [9] = assay: Growth inhibition of wild-type Escherichia coli BW25113 at 100 uM measured at 1 hr time interval for 15 to 24 hrs; assay type: functional, organism-based; procedure, shortened: as §4
[10] = target: ATP-dependent Clp protease proteolytic subunit (Escherichia coli (strain K12)) (UniProt P0A6G7); assay: Reversible binding affinity to Escherichia coli C-terminal His6-tagged ClpP expressed Escherichia coli SG1146a up to 80 uM measured after cessation of compound treatment by SPR analysis; procedure, shortened: as §2
Escherichia coli [11] = assay: Growth inhibition of wild-type Escherichia coli BW25113 at 50 uM measured after 24 hrs in presence of efflux pump substrate PAbetaN relative to control; assay type: functional; conditions: BW25113, 24 h, read-out: GI
Procedure, shortened: (§5)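 E. coli BW25-113 wild type or ΔclpP JW0427-1 grown with compound (50 µM) plus efflux pump substrate PAβN (25 µg/ml); growth inhibition read as OD600 at 24 h, 37 °C with shaking.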

Escherichia coli [12] = assay: Growth inhibition of ClpP-deficient Escherichia coli JW0427-1 at 50 uM measured after 24 hrs in presence of efflux pump substrate PAbetaN relative to control; assay type: functional; conditions: JW0427-1, 24 h, read-out: GI; procedure, shortened: as §5

| Compound | EC50 (HepG2) [µM] | EC50 (A549) [µM] | inhibition [1] [%] | EC50 (HeLa) [µM] | activity at 200 µM (alpha-chymotrypsin) [%] | IC50 [2] [µM] | other results |
| --- | --- | --- | --- | --- | --- | --- | --- |
| C[C@H](NC(=O)[C@H](CO)NC(=O)c1cccs1)C(=O)NC(Cc1ccc(NC(=N)N)cc1)P(=O)(Oc1ccccc1)Oc1ccccc1 (stereo partly specified) | ≥ 100 | ≥ 100 | 90 | ≥ 100 | ≥ 100 | 49.5 | – |
| Nc1ccc(C(NC(=O)OCc2ccccc2)P(=O)(Oc2ccccc2)Oc2ccccc2)cc1 (stereo unspecified) | ≥ 100 | 57.8 | 96 | ≥ 100 | ≥ 100 | 39.8 | selectivity ratio [3]: < 10 |
| COC(=O)NC(c1ccc(C(=N)N)cc1)P(=O)(Oc1ccccc1)Oc1ccccc1 (stereo unspecified) | ≥ 100 | ≥ 100 | 93 | ≥ 100 | ≥ 100 | 48.1 | – |
| O=C(NC(c1ccc(NC(=O)C(F)(F)F)cc1)P(=O)(Oc1ccccc1)Oc1ccccc1)OCc1ccc2c(c1)OCO2 (stereo unspecified) | ≥ 100 | 41.5 | 93 | ≥ 100 | 46 | 8.2 | selectivity ratio [3]: < 10; Activity [4]: Active |
| O=C(NC(c1c[nH]c2ccc(Cl)cc12)P(=O)(Oc1ccccc1)Oc1ccccc1)OCc1ccccc1 (stereo unspecified) | 10.5 | 5.9 | 88 | 19.9 | ≥ 100 | 100 | – |
| O=C(NC(Cc1ccc(C(F)(F)F)cc1)P(=O)(Oc1ccccc1)Oc1ccccc1)OCc1ccccc1 (stereo unspecified) | ≥ 100 | ≥ 100 | 100 | ≥ 100 | 93.9 | 14.2 | – |
| N=C(N)N1CC(C(NC(=O)OCc2ccccc2)P(=O)(Oc2ccccc2)Oc2ccccc2)C1 (stereo unspecified) | ≥ 100 | ≥ 100 | 100 | ≥ 100 | ≥ 100 | 71.3 | inhibition of growth at 100 µM (Escherichia coli [5]): 99%; inhibition of growth at 100 µM (Staphylococcus aureus): 99.9% |
| CN(C)c1ccc(C(NC(=O)OCc2ccccc2)P(=O)(Oc2ccccc2)Oc2ccccc2)cc1 (stereo unspecified) | 28.4 | 65.6 | 100 | ≥ 100 | ≥ 100 | 0.6 | Activity [4]: Active |
| O=C(NC(CCc1ccc([N+](=O)[O-])cc1)P(=O)(Oc1ccccc1)Oc1ccccc1)OCc1ccccc1 (stereo unspecified) | ≥ 100 | ≥ 100 | 100 | ≥ 100 | ≥ 100 | 13.1 | – |
| Nc1cccc(C(NC(=O)OCc2ccccc2)P(=O)(Oc2ccccc2)Oc2ccccc2)c1 (stereo unspecified) | 23.8 | 27.5 | 100 | ≥ 100 | 17.9 | 0.5 | growth inhibition (GI) (Escherichia coli [6]): inactive; growth inhibition (GI) (Escherichia coli [7]): Active; growth inhibition (GI) (Escherichia coli [8]): inactive; Activity [4]: Active; growth inhibition (GI) (Escherichia coli [9]): inactive |
| NCCOC(=O)NC(c1ccc(NC(=O)C(F)(F)F)cc1)P(=O)(Oc1ccccc1)Oc1ccccc1 (stereo unspecified) | – | – | 73 | – | – | – | – |
| O=C(NC(c1ccc(N2CCNCC2)cc1)P(=O)(Oc1ccccc1)Oc1ccccc1)OCc1ccccc1 (stereo unspecified) | 1.1 | 0.4 | 100 | 8.6 | ≥ 100 | 0.6 | Activity [10]: Active; inhibition of growth at 100 µM (Escherichia coli [5]): 69.9% |
| O=C(NC(Cc1ccc(F)cc1)P(=O)(Oc1ccccc1)Oc1ccccc1)OCc1ccccc1 (stereo unspecified) | – | – | 13 | – | – | – | – |
| N=C(N)NCCCC(NC(=O)OCc1ccccc1)P(=O)(Oc1ccccc1)Oc1ccccc1 (stereo unspecified) | – | – | 15 | – | – | – | – |
| O=C(NC(c1cccnc1)P(=O)(Oc1ccccc1)Oc1ccccc1)OCc1ccccc1 (stereo unspecified) | – | – | 27 | – | – | – | – |
| O=C(NC(Cc1ccccc1)P(=O)(Oc1ccccc1)Oc1ccccc1)OCc1ccccc1 (stereo unspecified) | – | – | 7 | – | – | – | – |
| Nc1cccc(C(NC(=O)OCc2ccc3c(c2)OCO3)P(=O)(Oc2ccccc2)Oc2ccccc2)c1 (stereo unspecified) | – | – | 20 | – | – | – | – |
| O=C(NC(c1ccc2occc2c1)P(=O)(Oc1ccccc1)Oc1ccccc1)OCc1ccccc1 (stereo unspecified) | – | – | 6 | – | – | – | – |
| COc1cccc(C(NC(=O)OCc2ccccc2)P(=O)(Oc2ccccc2)Oc2ccccc2)n1 (stereo unspecified) | ≥ 100 | ≥ 100 | 100 | ≥ 100 | ≥ 100 | 38 | – |
| N=C(N)c1ccc2cc(C(NC(=O)OCc3ccccc3)P(=O)(Oc3ccccc3)Oc3ccccc3)ccc2c1 (stereo unspecified) | 28.3 | 25.6 | 81 | 19.9 | ≥ 100 | 79.7 | inhibition of growth at 100 µM (Escherichia coli [5]): 98.9%; inhibition of growth at 50 µM (Escherichia coli [11]): 98.5%; inhibition of growth at 50 µM (Escherichia coli [12]): 99.4% |
